Reference: ChEMBL document CHEMBL1145326, “Antimycobacterial agents. Novel diarylpyrrole derivatives of BM212 endowed with high activity toward Mycobacterium tuberculosis and low cytotoxicity” (2006)
Converted amounts (≈) assume the structure as drawn.

Key:
[1] = system: Mycobacterium avium; experiment: Antibacterial activity against Mycobacterium avium; type: functional
In short: (§1)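 MIC by serial 2-fold tube dilution. Compound DMSO stocks were filter-sterilised (0.2 µm) and diluted in water. Tubes were inoculated with 10⁵–10⁶ CFU/mL of each mycobacterium and incubated at 37 °C for 3–21 days. Each run included a drug-free control tube. Values are in µg/mL.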

[2] = system: Vero; experiment: Protection index, cytotoxicity against Vero cell line/antibacterial activity against Mycobacterium tuberculosis 103471; type: functional
In short: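 Protection index is the ratio of Vero-cell MNTD₅₀ (cell counts after 5-day exposure) to the MIC against M. tuberculosis CIP 103471. The MIC came from 2-fold tube dilution, inoculum 10⁵–10⁶ CFU/mL, 37 °C.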

[3] = system: Mycolicibacterium smegmatis; experiment: Antibacterial activity against Mycobacterium smegmatis; type: functional; in short: as §1
[4] = system: Vero; experiment: Cytotoxicity against Vero cell line; type: functional, Chlorocebus sabaeus
In short: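 Vero cells were cultured for 24 h, then the medium was replaced with medium holding decreasing compound concentrations. After 5 days the cells were trypsinised and counted in a Neubauer chamber, in triplicate. MNTD₅₀ (µg/mL) is the concentration that decreased cell multiplication by less than 50% of control.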

[5] = system: Mycobacterium marinum; experiment: Antibacterial activity against Mycobacterium marinum; type: functional; in short: as §1
[6] = system: Mycobacterium tuberculosis; experiment: Antibacterial activity against Mycobacterium tuberculosis 103471; type: functional; in short: as §1
[7] = system: Mycobacterium tuberculosis; experiment: Antibacterial activity against intramacrophagic Mycobacterium tuberculosis; type: functional

| Structure (SMILES) | MIC [1] | PI [2] | MIC [3] | Maximal non-toxic dose 50 [4] | MIC [5] | MIC [6] | MCC [7] |
| --- | --- | --- | --- | --- | --- | --- | --- |
| Cc1cccc(-n2c(-c3ccc(F)cc3)cc(CN3CCN(C)CC3)c2C)c1 | > 16 µg/mL | 1 | > 16 µg/mL | 16 µg/mL | > 16 µg/mL | 16 µg/mL (≈ 42.4 µM) | – |
| Cc1ccccc1-n1c(-c2ccc(F)cc2)cc(CN2CCSCC2)c1C | 16 µg/mL (≈ 42 µM) | 2 | > 16 µg/mL | 16 µg/mL | > 16 µg/mL | 8 µg/mL (≈ 21 µM) | – |
| Cc1c(CN2CCSCC2)cc(-c2ccc(Cl)cc2Cl)n1-c1ccc(F)cc1 | 4 µg/mL (≈ 9.19 µM) | 32 | > 16 µg/mL | 64 µg/mL | > 16 µg/mL | 2 µg/mL (≈ 4.59 µM) | – |
| CO[C@H]1/C=C/O[C@@]2(C)Oc3c(C)c(O)c4c(O)c(c(/C=N/N5CCN(C)CC5)c(O)c4c3C2=O)NC(=O)/C(C)=C\C=C\[C@H](C)[C@H](O)[C@@H](C)[C@@H](O)[C@@H](C)[C@H](OC(C)=O)[C@@H]1C [RIFAMPIN] | 0.3 µg/mL (≈ 0.365 µM) | 213 | 32 µg/mL (≈ 38.9 µM) | 64 µg/mL | 0.6 µg/mL (≈ 0.729 µM) | 0.3 µg/mL (≈ 0.365 µM) | 3 µg/mL |
| Cc1c(CN2CCN(C)CC2)cc(-c2ccc(Cl)cc2)n1-c1ccc(Cl)cc1 | 0.4 µg/mL (≈ 0.965 µM) | 5.6 | 25 µg/mL (≈ 60.3 µM) | 4 µg/mL | 100 µg/mL (≈ 241 µM) | 0.7 µg/mL (≈ 1.69 µM) | – |
| NNC(=O)c1ccncc1 [ISONIAZID] | 32 µg/mL (≈ 233 µM) | 128 | 64 µg/mL (≈ 467 µM) | 32 µg/mL | 16 µg/mL (≈ 117 µM) | 0.25 µg/mL (≈ 1.82 µM) | – |
| Cc1ccc(-c2cc(CN3CCSCC3)c(C)n2-c2ccc(F)cc2)cc1 | 8 µg/mL (≈ 21 µM) | 160 | 16 µg/mL (≈ 42 µM) | 64 µg/mL | 8 µg/mL (≈ 21 µM) | 0.4 µg/mL (≈ 1.05 µM) | 3 µg/mL |
| CN[C@@H]1[C@H](O[C@H]2[C@H](O[C@H]3[C@H](O)[C@@H](O)[C@H](N=C(N)N)[C@@H](O)[C@@H]3N=C(N)N)O[C@@H](C)[C@]2(O)C=O)O[C@@H](CO)[C@H](O)[C@H]1O (stereo in doubt) [STREPTOMYCIN] | 8 µg/mL (≈ 13.8 µM) | >128 | 8 µg/mL (≈ 13.8 µM) | >64 µg/mL | 32 µg/mL (≈ 55 µM) | 0.5 µg/mL (≈ 0.86 µM) | – |
| Cc1cccc(-n2c(-c3ccc(F)cc3)cc(CN3CCSCC3)c2C)c1 | 16 µg/mL (≈ 42 µM) | 2 | > 16 µg/mL | 8 µg/mL | > 16 µg/mL | 4 µg/mL (≈ 10.5 µM) | – |
| Cc1c(CN2CCN(C)CC2)cc(-c2ccc(F)cc2F)n1-c1ccc(F)cc1 | 16 µg/mL (≈ 40.1 µM) | 2 | > 16 µg/mL | 8 µg/mL | > 16 µg/mL | 4 µg/mL (≈ 10 µM) | – |
| Cc1c(CN2CCSCC2)cc(-c2ccc(F)cc2)n1-c1ccccc1F | 8 µg/mL (≈ 20.8 µM) | 16 | 8 µg/mL (≈ 20.8 µM) | 8 µg/mL | > 16 µg/mL | 0.5 µg/mL (≈ 1.3 µM) | 3 µg/mL |
| Cc1ccccc1-c1cc(CN2CCN(C)CC2)c(C)n1-c1ccc(F)cc1 | > 16 µg/mL | – | > 16 µg/mL | 2 µg/mL | > 16 µg/mL | > 16 µg/mL | – |
| Cc1c(CN2CCN(C)CC2)cc(-c2ccc(Cl)cc2Cl)n1-c1ccc(F)cc1 | 2 µg/mL (≈ 4.63 µM) | 2 | > 16 µg/mL | 16 µg/mL | > 16 µg/mL | 8 µg/mL (≈ 18.5 µM) | – |
| Cc1ccccc1-c1cc(CN2CCSCC2)c(C)n1-c1ccc(F)cc1 | 8 µg/mL (≈ 21 µM) | 2 | > 16 µg/mL | 8 µg/mL | > 16 µg/mL | 4 µg/mL (≈ 10.5 µM) | – |
| Cc1c(CN2CCSCC2)cc(-c2ccccc2Cl)n1-c1ccc(F)cc1 | 16 µg/mL (≈ 39.9 µM) | 1 | > 16 µg/mL | 4 µg/mL | > 16 µg/mL | 4 µg/mL (≈ 9.98 µM) | – |
| Cc1ccc(-n2c(-c3ccc(F)cc3)cc(CN3CCSCC3)c2C)cc1 | 8 µg/mL (≈ 21 µM) | 32 | 16 µg/mL (≈ 42 µM) | 32 µg/mL | 8 µg/mL (≈ 21 µM) | 1 µg/mL (≈ 2.63 µM) | – |

| Structure (SMILES) | MIC [1] | PI [2] | MIC [3] | Maximal non-toxic dose 50 [4] | MIC [5] | MIC [6] | MCC [7] |
| --- | --- | --- | --- | --- | --- | --- | --- |
| Cc1cccc(-c2cc(CN3CCN(C)CC3)c(C)n2-c2ccc(F)cc2)c1 | 16 µg/mL (≈ 42.4 µM) | 0.5 | > 16 µg/mL | 8 µg/mL | > 16 µg/mL | 16 µg/mL (≈ 42.4 µM) | – |
| Cc1c(CN2CCSCC2)cc(-c2ccc(F)cc2)n1-c1ccccc1Cl | > 16 µg/mL | 4 | > 16 µg/mL | 8 µg/mL | > 16 µg/mL | 2 µg/mL (≈ 4.99 µM) | – |
| Cc1ccccc1-n1c(-c2ccc(F)cc2)cc(CN2CCN(C)CC2)c1C | > 16 µg/mL | – | > 16 µg/mL | 2 µg/mL | > 16 µg/mL | > 16 µg/mL | – |
| Cc1c(CN2CCN(C)CC2)cc(-c2ccc(F)cc2)n1-c1ccccc1Cl | > 16 µg/mL | 2 | > 16 µg/mL | 8 µg/mL | > 16 µg/mL | 4 µg/mL (≈ 10.1 µM) | – |
| Cc1ccc(-c2cc(CN3CCN(C)CC3)c(C)n2-c2ccc(F)cc2)cc1 | 4 µg/mL (≈ 10.6 µM) | 2 | 8 µg/mL (≈ 21.2 µM) | 8 µg/mL | > 16 µg/mL | 4 µg/mL (≈ 10.6 µM) | – |
| Cc1c(CN2CCN(C)CC2)cc(-c2ccccc2Cl)n1-c1ccc(F)cc1 | 16 µg/mL (≈ 40.2 µM) | 0.25 | > 16 µg/mL | 2 µg/mL | > 16 µg/mL | 8 µg/mL (≈ 20.1 µM) | – |
| Cc1c(CN2CCN(C)CC2)cc(-c2ccccc2F)n1-c1ccc(F)cc1 | > 16 µg/mL | – | > 16 µg/mL | 4 µg/mL | > 16 µg/mL | > 16 µg/mL | – |
| Cc1c(CN2CCSCC2)cc(-c2ccc(F)cc2F)n1-c1ccc(F)cc1 | 16 µg/mL (≈ 39.8 µM) | 32 | > 16 µg/mL | 16 µg/mL | 16 µg/mL (≈ 39.8 µM) | 0.5 µg/mL (≈ 1.24 µM) | – |
| Cc1c(CN2CCN(C)CC2)cc(-c2ccc(F)cc2)n1-c1ccccc1F | 16 µg/mL (≈ 41.9 µM) | 1 | 0.3 µg/mL (≈ 0.786 µM) | 8 µg/mL | > 16 µg/mL | 8 µg/mL (≈ 21 µM) | – |
| Cc1c(CN2CCSCC2)cc(-c2ccc(F)cc2)n1-c1ccc(F)cc1F | 16 µg/mL (≈ 39.8 µM) | 8 | > 16 µg/mL | 16 µg/mL | 16 µg/mL (≈ 39.8 µM) | 2 µg/mL (≈ 4.97 µM) | – |
| Cc1cccc(-c2cc(CN3CCSCC3)c(C)n2-c2ccc(F)cc2)c1 | 8 µg/mL (≈ 21 µM) | 2 | > 16 µg/mL | 4 µg/mL | > 16 µg/mL | 2 µg/mL (≈ 5.26 µM) | – |
| Cc1c(CN2CCSCC2)cc(-c2ccccc2F)n1-c1ccc(F)cc1 | 16 µg/mL (≈ 41.6 µM) | 32 | > 16 µg/mL | 16 µg/mL | > 16 µg/mL | 0.5 µg/mL (≈ 1.3 µM) | – |
| Cc1c(CN2CCN(C)CC2)cc(-c2ccc(F)cc2)n1-c1ccc(Cl)cc1Cl | 4 µg/mL (≈ 9.25 µM) | 0.5 | > 16 µg/mL | 2 µg/mL | 8 µg/mL (≈ 18.5 µM) | 4 µg/mL (≈ 9.25 µM) | – |
| Cc1ccc(-n2c(-c3ccc(F)cc3)cc(CN3CCN(C)CC3)c2C)cc1 | 16 µg/mL (≈ 42.4 µM) | 0.5 | > 16 µg/mL | 8 µg/mL | 8 µg/mL (≈ 21.2 µM) | 16 µg/mL (≈ 42.4 µM) | – |
| Cc1c(CN2CCSCC2)cc(-c2ccc(F)cc2)n1-c1ccc(Cl)cc1Cl | 2 µg/mL (≈ 4.59 µM) | 4 | 16 µg/mL (≈ 36.7 µM) | 4 µg/mL | 8 µg/mL (≈ 18.4 µM) | 1 µg/mL (≈ 2.3 µM) | – |
| Cc1c(CN2CCN(C)CC2)cc(-c2ccc(F)cc2)n1-c1ccc(F)cc1F | 16 µg/mL (≈ 40.1 µM) | 1 | > 16 µg/mL | 16 µg/mL | 16 µg/mL (≈ 40.1 µM) | 16 µg/mL (≈ 40.1 µM) | – |
